Assay outcomes from PubChem BioAssay.
OX1R antag-1 = antagonists of human orexin 1 receptor (OX1R). O43613. 330,000 tested, 1.8% active. OX1R-expressing cells, FRET antagonist read-out. inhibition, % at 6.6 µM; in the data active means inhibition mostly above about 38%, no sharp cut-off; inactive means mostly below about 40%
Target sequence (O43613 whole entry, looked up): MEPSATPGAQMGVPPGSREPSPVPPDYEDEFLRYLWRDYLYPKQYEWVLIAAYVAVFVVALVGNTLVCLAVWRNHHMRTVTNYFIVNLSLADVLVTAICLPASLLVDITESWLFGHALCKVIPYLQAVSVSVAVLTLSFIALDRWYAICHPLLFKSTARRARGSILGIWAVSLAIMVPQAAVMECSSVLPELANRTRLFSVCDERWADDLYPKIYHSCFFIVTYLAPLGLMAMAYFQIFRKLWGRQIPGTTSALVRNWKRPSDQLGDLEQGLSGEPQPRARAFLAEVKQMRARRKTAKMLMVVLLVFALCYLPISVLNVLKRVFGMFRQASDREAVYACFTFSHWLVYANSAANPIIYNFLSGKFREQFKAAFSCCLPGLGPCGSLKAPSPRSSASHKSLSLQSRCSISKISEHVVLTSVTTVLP
zfTRPN1 agonist = agonists of zebrafish TRPN1 channel. HEK293 zebrafish TRPN1-YFP, Fluo-8 calcium fluorescence; 100% = response to 87 µM carbachol. activation, % at 3 µM. 220,000 tested, 0.18% active;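 active means activation above its plate's cutoff, the mean activation of test wells on that plate plus 3 SD, cut at about 19% in these data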
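Control set: carbachol 87 µM as high control, DMSO as low control; system: HEK293 stable line with zebrafish TRPN1-YFP; read-out: % activation versus carbachol response; detection: intracellular calcium fluorescence with Fluo-8; doses: single test compound dose, 3 µM nominal, 0.3% DMSO; schedule: dye 1 h 37 °C plus 30 min RT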
GPR7 antagonist = blocks human GPR7 receptor signaling | P48145 | GPR7-expressing cells, fluorescence antagonist assay | inhibition, % at 4.4 µM | 290,000 tested, 1.1% active; in the data active means inhibition above about 16%, passing the limit was not always enough;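 further: cells stimulated with the agonist NPW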
OX1R antag-2 = human HCRTR1 antagonism; O43613; CHO/OX1R cells, Fluo-8 calcium fluorescence, orexin A; inhibition, % at 5 µM; 330,000 tested, 0.43% active;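 active means inhibition above its plate's threshold, mean inhibition of all tested compounds on the plate plus 3 SD, cut at about 37% in these data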
TRPML3 ag = activates the human TRPML3 channel | AID 1448 | 220,000 tested, 0.29% active | Q8TDD5 | HEK293 TRPML3-YFP, Fluo-8 calcium fluorescence; 100% = the carbachol control signal | activation, % at 3 µM;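 active means activation above its plate's cutoff, the mean activation of the plate's test wells plus 3 SD, cut at about 12% in these data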
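system = HEK293 cells stably carrying human TRPML3-YFP | doses = one concentration, 3 µM nominal, 0.3% DMSO | timing = dye loading 1 h 37 °C then 30 min ambient, 125 s read | detection = Fluo-8 calcium dye fluorescence, ex 470-495, em 515-575 nm | benchmarks = high control carbachol 87 µM, low control DMSO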
CHO parental Ca = counter-screen for OX1R antagonists: effect in parental CHO cells. parental CHO-K1, ATP-induced calcium, Fluo-8 fluorescence. inhibition, % at 5.6 µM. 330,000 tested, 0.63% active;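 active means inhibition above that plate's mean sample inhibition plus 3 SD, cut at about 26% in these data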
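Assay system: untransfected parental CHO cell line. Also added: ATP agonist challenge. Dosing: one dose, 5.6 µM nominal. Measured by: Fluo-8 fluorescence. Read-out: % inhibition. Benchmarks: ATP wells versus no-ATP DMSO wells. Repeats: no replicates.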
A number is an active result; . = inactive; / = no result given. The list is not random: actives were taken first. Their share in the collection is about 3.2%.

SMILES | OX1R antag-1 | zfTRPN1 agonist | GPR7 antagonist | OX1R antag-2 | TRPML3 ag | CHO parental Ca
Cc1cc(-c2ccc(C)c(S(=O)(=O)NCCCN3CCN(c4ccccc4F)CC3)c2)on1 | . | / | . | 66.8 | / | 61.4
CCCC(=O)Nc1ccc(C(=O)n2ccc(C)n2)cc1 | . | . | . | . | . | .
CC(=O)c1c(C)[nH]c(C(=O)COc2cc(C)ccc2C(C)C)c1C | 84 | . | 25 | 62 | . | 74
N#Cc1c(NC(=O)CSc2nc(N)cc(=O)[nH]2)sc2c1CCCCCC2 | . | . | . | . | . | .
COc1ccc(N=C2SCC(c3ccc(C)cc3)=NN2CCO)cc1 | . | . | . | . | . | .
CCN(CC(=O)Nc1ccccc1-c1ccccc1)Cc1nc2ccccc2c(=O)[nH]1 | 66.5 | . | . | . | . | .
CCCCCCCN1CCN=C1N(C)C | . | / | / | . | / | .
CN1/C(=C\C(=O)COC(=O)c2ccc(O)c(O)c2)C(C)(C)c2ccccc21 | . | . | . | 40 | . | 50
COc1ccc(NC(=O)CN2C(=O)N(C)Cc3ccccc32)c(C)c1 | . | . | . | . | . | .
Cc1ccc(-c2nn3cnnc3c3ccccc23)cc1 | . | . | . | . | . | .
Cc1ccc(S(=O)(=O)NCc2ccccn2)c(C)c1C | . | / | . | . | / | .
CC1CC(C)CN(C(=O)CNC(=O)c2ccc3ccccc3c2)C1 (stereo unspecified) | 74 | / | . | . | / | .
CCOC(=O)CNC(=O)c1ccc(OCC(F)(F)F)cc1 | . | . | . | . | . | .
c1cc2[nH]snc2c2nc(C3CC3)nc12 | 45.9 | . | . | . | . | .
COc1ccccc1Nc1nc(-c2cccnc2)cs1 | 38 | / | . | . | / | .
CC(=O)C[C@@H](O)CC(=O)[C@H]1OC(=O)[C@H](C)CCCCc2ccccc21 | . | / | / | . | / | .
O=C(N/N=C/c1ccccc1[N+](=O)[O-])c1cnccn1 | . | . | . | . | . | .
CCCn1c(=O)c2ccccc2n2c(SCC(=O)NCc3cccs3)nnc12 | . | . | 18 | . | . | .
O=C(Cc1ccccc1)NCC(=O)N/N=C/c1ccc([N+](=O)[O-])s1 | 52 | / | . | . | / | .
COc1ccc(CCNC(=O)c2ccccc2NC(=O)C2=C(C)OCCS2)c(OC)c1 | 64 | / | . | . | / | .
O=C(Nn1c(C2CCCCC2)nc2ccccc2c1=O)c1ccc(Cl)c([N+](=O)[O-])c1 | 53 | . | . | . | . | .
CCCCNC(=O)CSc1nc(O)cc(=O)n1C1CCCC1 | . | . | . | . | . | .
O=C(Nc1cccc(Cl)c1)Nc1ccc2nccnc2c1 | 34.0 | / | . | . | / | .
COc1ccc(OC)c(CNn2c(-c3cccc(C)c3)nc3ccccc3c2=O)c1 | 50.0 | . | . | . | . | .
Cc1ccc(-n2ncc3c(=O)n(CC(=O)N4CCN(c5ccccc5)CC4)cnc32)cc1C | . | . | . | . | . | .
SMILES | OX1R antag-1 | zfTRPN1 agonist | GPR7 antagonist | OX1R antag-2 | TRPML3 ag | CHO parental Ca
CCN(CC)CC(O)Cn1c2ccccc2c2ccccc21 (stereo unspecified) | . | . | . | . | . | .
Cc1ccc(C(=O)N/N=C/c2ccc([N+](=O)[O-])s2)cc1 | . | . | . | . | . | .
COc1ccc(-c2csc(NC(=O)CSCc3c(C)noc3C)n2)cc1OC | . | / | . | . | / | .
O=C1CSC(=S)N1/N=C/c1cc(Br)c(O)c(Br)c1 | . | / | . | 90 | / | 75
O=C(c1ccco1)N1CCN(Cc2cc(=O)c(OCc3ccccc3Cl)co2)CC1 | . | / | / | . | / | .
CC1CN(C(=O)CCC(=O)N2CCN(c3ccccn3)CC2)c2ccccc2O1 (stereo unspecified) | . | / | . | . | / | .
Cc1csc(NC(=O)CSc2nnc(-c3ccoc3C)o2)n1 | . | . | . | . | . | .
